{"source": "paper PMC4002258", "about": "(Biochimica et biophysica acta, 2013)", "assay_type_in_all_cases": "biochemical", "key": {"[1]": {"target": "human recombinant core 1 β1,3-Gal-transferase (C1GalT) (Homo sapiens, UniProt Q9NS00)", "sequence (Q9NS00 30-363 limits assumed)": "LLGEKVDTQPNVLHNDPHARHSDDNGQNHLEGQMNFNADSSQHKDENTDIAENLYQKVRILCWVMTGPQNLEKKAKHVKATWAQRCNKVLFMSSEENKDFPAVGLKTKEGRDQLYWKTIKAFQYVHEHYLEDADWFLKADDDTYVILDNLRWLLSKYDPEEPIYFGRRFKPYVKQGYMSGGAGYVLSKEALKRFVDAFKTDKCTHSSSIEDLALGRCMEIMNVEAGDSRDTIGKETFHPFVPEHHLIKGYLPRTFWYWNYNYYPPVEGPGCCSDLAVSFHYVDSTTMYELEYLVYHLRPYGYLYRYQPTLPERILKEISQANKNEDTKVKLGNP", "assay": "C1GalT glycosyltransferase assay", "settings": "for C1GalT activity (%): acceptor substrate 0.5 mM, 0.5 mM GalNAcα-Bn set to 100%"}, "[2]": {"target": "T1, human recombinant core 3 β1,3-GlcNAc-transferase (C3GnT) (Homo sapiens, UniProt Q6ZMB0)", "T1 sequence (Q6ZMB0 32-384 limits assumed)": "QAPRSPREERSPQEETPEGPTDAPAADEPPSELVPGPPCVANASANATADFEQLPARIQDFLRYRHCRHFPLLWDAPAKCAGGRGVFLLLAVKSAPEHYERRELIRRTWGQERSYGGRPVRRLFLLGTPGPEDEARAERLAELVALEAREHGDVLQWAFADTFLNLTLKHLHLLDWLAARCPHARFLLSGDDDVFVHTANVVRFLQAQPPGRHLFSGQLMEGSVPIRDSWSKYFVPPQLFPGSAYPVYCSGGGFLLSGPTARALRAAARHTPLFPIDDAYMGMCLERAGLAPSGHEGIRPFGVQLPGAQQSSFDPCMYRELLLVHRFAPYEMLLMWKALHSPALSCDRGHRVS", "assay": "C3GnT glycosyltransferase assay", "settings": "for C3GnT activity (%): acceptor substrate 0.5 mM, 0.5 mM GalNAcα-Bn set to 100%; for Vmax / Km: C3GnT; for Vmax: acceptor substrate; for Km: apparent KM for acceptor substrate"}, "[3]": {"target": "T2, human recombinant core 2 β1,6-GlcNAc-transferase (C2GnT1) (Homo sapiens, UniProt Q02742)", "T2 sequence (Q02742 33-428 limits assumed)": "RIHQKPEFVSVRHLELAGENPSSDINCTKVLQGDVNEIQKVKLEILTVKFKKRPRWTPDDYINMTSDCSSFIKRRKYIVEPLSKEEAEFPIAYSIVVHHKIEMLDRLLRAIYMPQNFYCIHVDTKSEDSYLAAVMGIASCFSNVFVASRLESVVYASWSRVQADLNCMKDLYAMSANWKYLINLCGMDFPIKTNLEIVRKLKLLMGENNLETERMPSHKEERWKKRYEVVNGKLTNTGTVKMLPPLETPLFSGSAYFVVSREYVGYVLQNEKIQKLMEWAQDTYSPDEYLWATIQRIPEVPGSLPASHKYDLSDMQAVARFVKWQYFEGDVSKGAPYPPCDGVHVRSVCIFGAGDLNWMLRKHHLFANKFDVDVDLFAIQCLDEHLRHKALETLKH", "assay": "C2GnT1 glycosyltransferase assay", "settings": "acceptor substrate 0.5 mM; 0.5 mM Galβ1–3GalNAcα-pnp set to 100%"}, "[4]": {"target": "T2, human recombinant core 2 β1,6-GlcNAc-transferase (C2GnT1)", "assay": "Inhibition of C2GnT1", "settings": "inhibitor 0.5 mM, 0.5 mM Galβ1–3GalNAcα-pnp acceptor"}, "[5]": {"target": "T1, human recombinant core 3 β1,3-GlcNAc-transferase (C3GnT)", "assay": "Inhibition of C3GnT", "settings": "inhibitor 0.5 mM, 0.5 mM GalNAcα-Bn acceptor", "method_in_brief": "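His-tagged human C3GnT from Sf9 cells, Ni2+-NTA purified, 0.003 mg protein per assay. Inhibitor at acceptor concentration unless indicated. Incubated 1 h at 37 °C, then cold-water stop. AG1×8 anion exchange; eluate counted by scintillation.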"}, "[6]": {"target": "T3, human recombinant core 2/4 β1,6-GlcNAc-transferase (C2GnT2) (Homo sapiens, UniProt O95395)", "T3 sequence (O95395 27-438)": "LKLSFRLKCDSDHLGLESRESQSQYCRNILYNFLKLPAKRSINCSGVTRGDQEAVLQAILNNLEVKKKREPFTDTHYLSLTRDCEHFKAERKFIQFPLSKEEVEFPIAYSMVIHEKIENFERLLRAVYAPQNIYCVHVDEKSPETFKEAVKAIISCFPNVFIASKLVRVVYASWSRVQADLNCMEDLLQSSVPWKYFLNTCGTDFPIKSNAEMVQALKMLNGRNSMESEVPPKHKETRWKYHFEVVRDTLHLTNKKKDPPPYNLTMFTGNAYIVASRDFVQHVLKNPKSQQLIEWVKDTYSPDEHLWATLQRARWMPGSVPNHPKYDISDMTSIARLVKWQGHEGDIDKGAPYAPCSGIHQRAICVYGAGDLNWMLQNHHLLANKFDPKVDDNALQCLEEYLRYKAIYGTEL", "settings": "acceptor substrate 0.5 mM; 0.5 mM Galβ1–3GalNAcα-pnp set to 100%"}}, "note": "Several values for one entry are separate records, joined by “and”; a condition that tells them apart may be missing. Identical values can stand only once. Marks after values point to notes of the source that are not given here."}
{"smiles": "OC[C@H]1O[C@H](OCc2ccccc2)C[C@@H](O)[C@H]1O", "note": "[2-Deoxy-Galα-Bn]", "values": [{"measurement": "C1GalT activity (%)", "setting": "[1]", "value": "<1", "unit": "%"}, {"measurement": "C3GnT activity (%)", "setting": "[2]", "value": "<1", "unit": "%"}]}
{"smiles": "CCCC(=O)N[C@H]1[C@@H](OCc2ccccc2)O[C@H](CO)[C@H](O)[C@@H]1O", "note": "[2-N-Butyryl-GalNα-Bn, benzyl 2-butanamido-2-deoxy-α-D-galactoside]", "values": [{"measurement": "C2GnT1 activity (%)", "setting": "[3]", "value": "<1", "unit": "%"}, {"measurement": "C1GalT activity (%)", "setting": "[1]", "value": "<1", "unit": "%"}, {"measurement": "C3GnT activity (%)", "setting": "[2]", "value": "<1", "unit": "%"}, {"measurement": "C2GnT1 Inhibition (%)", "setting": "[4]", "value": "did not inhibit"}, {"measurement": "C3GnT Inhibition (%)", "setting": "[5]", "value": "did not inhibit"}, {"measurement": "C2GnT2 activity (%)", "setting": "[6]", "value": "<1", "unit": "%"}]}
{"smiles": "CCC(=O)N[C@H]1[C@@H](OCc2ccccc2)O[C@H](CO)[C@H](O)[C@@H]1O", "note": "[2-N-Propionyl-GalNα-Bn]", "values": [{"measurement": "C1GalT activity (%)", "setting": "[1]", "value": 60, "unit": "%"}, {"measurement": "C3GnT activity (%)", "setting": "[2]", "value": 62, "unit": "%"}]}
{"smiles": "CC(=O)N[C@@H]1C[C@@H](O)[C@@H](CO)O[C@@H]1OCc1ccccc1", "note": "[3-Deoxy-GalNAcα-Bn]", "values": [{"measurement": "C2GnT1 activity (%)", "setting": "[3]", "value": "<1", "unit": "%"}, {"measurement": "C1GalT activity (%)", "setting": "[1]", "value": "<1", "unit": "%"}, {"measurement": "C3GnT activity (%)", "setting": "[2]", "value": "<1", "unit": "%"}, {"measurement": "C2GnT2 activity (%)", "setting": "[6]", "value": "<1", "unit": "%"}]}
{"smiles": "CCO[C@H]1[C@@H](O)[C@@H](CO)O[C@H](OCc2ccccc2)[C@@H]1NC(C)=O", "note": "[3-O-Ethyl-GalNAcα-Bn]", "values": [{"measurement": "C1GalT activity (%)", "setting": "[1]", "value": "<1", "unit": "%"}, {"measurement": "C3GnT activity (%)", "setting": "[2]", "value": "<1", "unit": "%"}]}
{"smiles": "CCCO[C@H]1[C@@H](O)[C@@H](CO)O[C@H](OCc2ccccc2)[C@@H]1NC(C)=O", "note": "[3-O-Propyl-GalNAcα-Bn]", "values": [{"measurement": "C1GalT activity (%)", "setting": "[1]", "value": "<1", "unit": "%"}, {"measurement": "C3GnT activity (%)", "setting": "[2]", "value": "<1", "unit": "%"}]}
{"smiles": "CC(=O)N[C@H]1[C@@H](OCc2ccccc2)O[C@H](CO)C[C@@H]1O", "note": "[4-Deoxy-GalNAcα-Bn]", "values": [{"measurement": "C1GalT activity (%)", "setting": "[1]", "value": "<1", "unit": "%"}, {"measurement": "C3GnT activity (%)", "setting": "[2]", "value": "<1", "unit": "%"}]}
{"smiles": "CC(=O)N[C@H]1[C@@H](OCc2ccccc2)O[C@H](CO[C@@H]2O[C@H](CO)[C@@H](F)[C@H](O)[C@H]2NC(C)=O)[C@H](O)[C@@H]1O", "note": "[4-F-4-Deoxy-GlcNAcβ1–6-GalNAcα-Bn]", "values": [{"measurement": "C1GalT activity (%)", "setting": "[1]", "value": 88, "unit": "%"}, {"measurement": "C3GnT activity (%)", "setting": "[2]", "value": "<1", "unit": "%"}]}
{"smiles": "CC(=O)N[C@H]1[C@@H](OCc2ccccc2)O[C@H](C)[C@H](O)[C@@H]1O", "note": "[6-Deoxy-GalNAcα-Bn]", "values": [{"measurement": "C1GalT activity (%)", "setting": "[1]", "value": 68, "unit": "%"}, {"measurement": "C3GnT activity (%)", "setting": "[2]", "value": "<1", "unit": "%"}]}
{"smiles": "CC(=O)N[C@H]1[C@@H](OCc2ccccc2)O[C@H](COCCCC2CO2)[C@H](O)[C@@H]1O", "note": "(stereo partly shown) [6-O-(4,5-Anhydro)pentyl-GalNAcα-Bn]", "values": [{"measurement": "C1GalT activity (%)", "setting": "[1]", "value": 191, "unit": "%"}, {"measurement": "C3GnT activity (%)", "setting": "[2]", "value": "<1", "unit": "%"}]}
{"smiles": "CC(=O)N[C@H]1C(O)O[C@H](CO)[C@H](O)[C@@H]1O", "note": "(stereo partly shown) [GalNAc, reference compound]", "values": [{"measurement": "C1GalT activity (%)", "setting": "[1]", "value": 6, "unit": "%"}, {"measurement": "C3GnT activity (%)", "setting": "[2]", "value": "<1", "unit": "%"}]}
{"smiles": "CC(=O)N[C@H]1[C@@H](OCc2ccccc2)O[C@H](CO)[C@H](O)[C@@H]1O", "note": "[GalNAcα-Bn, reference compound]", "values": [{"measurement": "C2GnT1 activity (%)", "setting": "[3]", "value": "<1", "unit": "%"}, {"measurement": "Vmax", "setting": "[1]; C1GalT, acceptor substrate", "value": 0.14, "unit": "µmol/h/mg"}, {"measurement": "Km", "setting": "[1]; C1GalT, apparent KM for acceptor substrate", "value": 800, "unit": "µM"}, {"measurement": "C1GalT activity (%)", "setting": "[1]", "value": "100 ^a %"}, {"measurement": "Vmax", "setting": "[2]", "value": 0.95, "unit": "µmol/h/mg"}, {"measurement": "Km", "setting": "[2]", "value": 3000, "unit": "µM"}, {"measurement": "C3GnT activity (%)", "setting": "[2]", "value": "100 ^b %"}, {"measurement": "C2GnT2 activity (%)", "setting": "[6]", "value": "<1", "unit": "%"}]}
{"smiles": "CC(=O)NC1C(OP(=O)(O)OP(=O)(O)OCCCCCCCCCCCOc2ccccc2)OC(CO)C(O)C1O", "note": "(stereo not shown) [GalNAcα-O-PO3-PO3-(CH2)11-O-Ph]", "values": [{"measurement": "C1GalT activity (%)", "setting": "[1]", "value": "<1", "unit": "%"}, {"measurement": "C3GnT activity (%)", "setting": "[2]", "value": "<1", "unit": "%"}]}
{"smiles": "C=C(C)C1CC=C(CO[C@H]2O[C@H](CO)[C@H](O)[C@H](O)[C@H]2NC(C)=O)CC1", "note": "(stereo partly shown) [GalNAcα-perillyl]", "values": [{"measurement": "C1GalT activity (%)", "setting": "[1]", "value": 102, "unit": "%"}, {"measurement": "Vmax", "setting": "[2]", "value": "0.4 µmol/h/mg and 0.40 µmol/h/mg"}, {"measurement": "Km", "setting": "[2]", "value": 300, "unit": "µM"}, {"measurement": "C3GnT activity (%)", "setting": "[2]", "value": 153, "unit": "%"}]}
{"smiles": "CC(=O)N[C@H]1[C@@H](Oc2ccccc2)O[C@H](CO)[C@H](O)[C@@H]1O", "note": "[GalNAcα-phenyl]", "values": [{"measurement": "C1GalT activity (%)", "setting": "[1]", "value": 181, "unit": "%"}, {"measurement": "C3GnT activity (%)", "setting": "[2]", "value": 37, "unit": "%"}]}
{"smiles": "CC(=O)N[C@H]1[C@@H](Oc2ccc([N+](=O)[O-])cc2)O[C@H](CO)[C@H](O)[C@@H]1O", "note": "[GalNAcα-pnp]", "values": [{"measurement": "C1GalT activity (%)", "setting": "[1]", "value": 204, "unit": "%"}, {"measurement": "C3GnT activity (%)", "setting": "[2]", "value": 88, "unit": "%"}]}
